Source: ChEMBL document CHEMBL2321783, “Structure-activity relationships of peptides incorporating a bioactive reverse-turn heterocycle at the melanocortin receptors: identification of a 5800-fold mouse melanocortin-3 receptor (mMC3R) selective antagonist/partial agonist versus the mouse melanocortin-4 receptor (mMC4R)” (J Med Chem, 2013)

Columns and labels:
Type in all cases: functional, cell-based
Melanocortin receptor 5 = Melanocortin receptor 5 (Mus musculus, UniProt P41149); experiment: Agonist activity at mouse MC5 receptor expressed in HEK293 cells after 6 hrs by cAMP-based beta-galactosidase reporter gene assay; details: hek293
Melanocortin receptor 5, sequence (P41149 whole entry): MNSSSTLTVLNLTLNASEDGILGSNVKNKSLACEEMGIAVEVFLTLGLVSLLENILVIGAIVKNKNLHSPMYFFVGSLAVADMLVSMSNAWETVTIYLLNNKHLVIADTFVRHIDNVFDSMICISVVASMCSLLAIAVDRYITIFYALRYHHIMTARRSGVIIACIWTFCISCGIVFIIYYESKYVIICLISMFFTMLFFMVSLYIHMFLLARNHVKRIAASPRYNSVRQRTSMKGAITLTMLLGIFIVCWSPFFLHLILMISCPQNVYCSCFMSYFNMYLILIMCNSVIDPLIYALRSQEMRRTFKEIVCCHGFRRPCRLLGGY
Method in brief: (§1)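 HEK-293 cells stably expressing the mouse receptor, kept in DMEM with 10% fetal calf serum, transfected with CRE/β-galactosidase reporter. Efficacy is relative to NDP-MSH on the same plate. EC50 is the mean of duplicate wells from three or more independent experiments, fitted by nonlinear least squares.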

Melanocortin receptor 4 = Melanocortin receptor 4 (Mus musculus, UniProt P56450); experiment: Agonist activity at mouse MC4 receptor expressed in HEK293 cells after 6 hrs by cAMP-based beta-galactosidase reporter gene assay; details: hek293; method in brief: as §1
Melanocortin receptor 4, sequence (P56450 whole entry): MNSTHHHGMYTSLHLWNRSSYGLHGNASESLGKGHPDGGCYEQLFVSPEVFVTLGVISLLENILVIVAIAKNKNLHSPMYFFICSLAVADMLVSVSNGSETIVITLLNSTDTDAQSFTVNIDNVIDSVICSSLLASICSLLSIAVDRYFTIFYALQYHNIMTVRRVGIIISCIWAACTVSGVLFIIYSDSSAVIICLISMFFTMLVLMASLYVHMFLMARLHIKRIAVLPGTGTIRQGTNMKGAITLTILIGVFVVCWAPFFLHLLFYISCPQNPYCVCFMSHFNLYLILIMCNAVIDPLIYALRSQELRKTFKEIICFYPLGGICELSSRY

[1] = target: Melanocyte-stimulating hormone receptor (Mus musculus, UniProt Q01727); experiment: Agonist activity at mouse MC1 receptor expressed in HEK293 cells after 6 hrs by cAMP-based beta-galactosidase reporter gene assay; details: hek293; method in brief: as §1
Melanocyte-stimulating hormone receptor, sequence (Q01727 whole entry): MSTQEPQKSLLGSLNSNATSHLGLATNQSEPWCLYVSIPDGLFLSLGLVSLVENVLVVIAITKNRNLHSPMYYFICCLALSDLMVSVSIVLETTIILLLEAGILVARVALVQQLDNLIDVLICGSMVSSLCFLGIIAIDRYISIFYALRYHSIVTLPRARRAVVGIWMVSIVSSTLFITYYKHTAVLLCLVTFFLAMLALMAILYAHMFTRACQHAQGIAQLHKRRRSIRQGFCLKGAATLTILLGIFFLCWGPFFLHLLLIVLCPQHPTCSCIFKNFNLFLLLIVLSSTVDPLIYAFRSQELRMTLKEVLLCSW

Melanocortin receptor 3 = Melanocortin receptor 3 (Mus musculus, UniProt P33033); experiment: Agonist activity at mouse MC3 receptor expressed in HEK293 cells after 6 hrs by cAMP-based beta-galactosidase reporter gene assay; method in brief: as §1
Melanocortin receptor 3, sequence (P33033 whole entry): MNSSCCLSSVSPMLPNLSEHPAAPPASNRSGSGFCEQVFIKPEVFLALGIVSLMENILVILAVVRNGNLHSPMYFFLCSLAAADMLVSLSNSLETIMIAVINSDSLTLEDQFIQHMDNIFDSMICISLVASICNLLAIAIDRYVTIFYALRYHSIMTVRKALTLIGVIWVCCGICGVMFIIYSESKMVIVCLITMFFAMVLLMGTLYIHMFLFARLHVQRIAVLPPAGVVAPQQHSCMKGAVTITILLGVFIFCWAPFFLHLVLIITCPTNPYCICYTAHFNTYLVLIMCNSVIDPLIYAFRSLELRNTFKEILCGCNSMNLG

SMILES | EC50 (Melanocortin receptor 5) [nM] | EC50 (Melanocortin receptor 4) [nM] | EC50 [1] [nM] | EC50 (Melanocortin receptor 3) [nM]
C[C@@H]1NC(=O)[C@H](CC(N)=O)NC(=O)[C@H](Cc2ccc(-c3ccccc3)cc2)N2C[C@H](CCCNC(=N)N)NC(=O)[C@H](CSCC2=O)NC(=O)[C@@H](Cc2ccccc2)NC(=O)[C@H](Cc2c[nH]cn2)NC(=O)[C@@H](NC(=O)[C@@H](N)Cc2ccc(O)cc2)CSSC[C@@H](C(=O)N[C@@H](Cc2ccc(O)cc2)C(N)=O)NC(=O)[C@H](Cc2ccccc2)NC1=O | 830 | 980 | 20 | 
C[C@@H]1NC(=O)[C@H](CC(N)=O)NC(=O)[C@H](Cc2c[nH]c3ccccc23)N2C[C@H](CCCCN)NC(=O)[C@@H](CSCC2=O)NC(=O)[C@@H](Cc2ccccc2)NC(=O)[C@H](Cc2cnc[nH]2)NC(=O)[C@@H](NC(=O)[C@@H](N)Cc2ccc(O)cc2)CSSC[C@@H](C(=O)N[C@@H](Cc2ccc(O)cc2)C(N)=O)NC(=O)[C@H](Cc2ccccc2)NC1=O |  |  |  | 2540
C[C@@H]1NC(=O)[C@H](CC(N)=O)NC(=O)[C@H](Cc2c[nH]c3ccccc23)N2C[C@H](CCCNC(=N)N)NC(=O)[C@H](CSCC2=O)NC(=O)[C@@H](Cc2cccc3ccccc23)NC(=O)[C@H](Cc2c[nH]cn2)NC(=O)[C@@H](NC(=O)[C@@H](N)Cc2ccc(O)cc2)CSSC[C@@H](C(=O)N[C@@H](Cc2ccc(O)cc2)C(N)=O)NC(=O)[C@H](Cc2ccccc2)NC1=O | 205 | 130 | 7.4 | 
C[C@@H]1NC(=O)[C@H](CC(N)=O)NC(=O)[C@H](Cc2c[nH]c3ccccc23)N2C[C@H](CCCNC(=N)N)NC(=O)[C@H](CSCC2=O)NC(=O)[C@@H](Cc2ccc(I)cc2)NC(=O)[C@H](Cc2c[nH]cn2)NC(=O)[C@@H](NC(=O)[C@@H](N)Cc2ccc(O)cc2)CSSC[C@@H](C(=O)N[C@@H](Cc2ccc(O)cc2)C(N)=O)NC(=O)[C@H](Cc2ccccc2)NC1=O | 9.8 | 20 | 0.5 | 
C[C@@H]1NC(=O)[C@H](CC(N)=O)NC(=O)[C@H](C)N2C[C@H](CCCNC(=N)N)NC(=O)[C@H](CSCC2=O)NC(=O)[C@@H](Cc2ccccc2)NC(=O)[C@H](Cc2c[nH]cn2)NC(=O)[C@@H](NC(=O)[C@@H](N)Cc2ccc(O)cc2)CSSC[C@@H](C(=O)N[C@@H](Cc2ccc(O)cc2)C(N)=O)NC(=O)[C@H](Cc2ccccc2)NC1=O | 125 | 210 | 80 | 
C[C@@H]1NC(=O)[C@@H](NC(=O)[C@@H](N)Cc2ccc(O)cc2)CSSC[C@@H](C(=O)N[C@@H](Cc2ccc(O)cc2)C(N)=O)NC(=O)[C@H](Cc2ccccc2)NC(=O)[C@H](C)NC(=O)[C@H](CC(N)=O)NC(=O)[C@H](Cc2c[nH]c3ccccc23)N2C[C@H](CCCNC(=N)N)NC(=O)[C@@H](CSCC2=O)NC(=O)[C@@H](Cc2ccccc2)NC1=O |  |  |  | 4020
C[C@@H]1NC(=O)[C@H](CC(N)=O)NC(=O)[C@H](Cc2c[nH]c3ccccc23)N2C[C@H](CCCNC(=N)N)NC(=O)[C@@H](CSCC2=O)NC(=O)[C@@H](Cc2ccccc2)NC(=O)[C@@H]2CCCN2C(=O)[C@@H](NC(=O)[C@@H](N)Cc2ccc(O)cc2)CSSC[C@@H](C(=O)N[C@@H](Cc2ccc(O)cc2)C(N)=O)NC(=O)[C@H](Cc2ccccc2)NC1=O |  |  |  | 1900
C[C@@H]1NC(=O)[C@H](CC(N)=O)NC(=O)[C@H](Cc2c[nH]c3ccccc23)N2C[C@H](CCCNC(=N)N)NC(=O)[C@H](CSCC2=O)NC(=O)[C@@H](Cc2ccccc2)NC(=O)[C@@H]2CCCN2C(=O)[C@@H](NC(=O)[C@@H](N)Cc2ccc(O)cc2)CSSC[C@@H](C(=O)N[C@@H](Cc2ccc(O)cc2)C(N)=O)NC(=O)[C@H](Cc2ccccc2)NC1=O | 270 | 240 | 32 | 
C[C@@H]1NC(=O)[C@@H](NC(=O)[C@@H](N)Cc2ccc(O)cc2)CSSC[C@@H](C(=O)N[C@@H](Cc2ccc(O)cc2)C(N)=O)NC(=O)[C@H](Cc2ccccc2)NC(=O)[C@H](C)NC(=O)[C@H](CC(N)=O)NC(=O)[C@H](Cc2c[nH]c3ccccc23)N2C[C@H](CCCNC(=N)N)NC(=O)[C@H](CSCC2=O)NC(=O)[C@@H](Cc2ccccc2)NC1=O | 690 | 705 | 52 | 
C[C@@H]1NC(=O)[C@H](CC(N)=O)NC(=O)[C@H](Cc2ccc3ccccc3c2)N2C[C@H](CCCNC(=N)N)NC(=O)[C@H](CSCC2=O)NC(=O)[C@@H](Cc2ccccc2)NC(=O)[C@H](Cc2c[nH]cn2)NC(=O)[C@@H](NC(=O)[C@@H](N)Cc2ccc(O)cc2)CSSC[C@@H](C(=O)N[C@@H](Cc2ccc(O)cc2)C(N)=O)NC(=O)[C@H](Cc2ccccc2)NC1=O | 52 | 220 | 6.2 | 
C[C@@H]1NC(=O)[C@H](CC(N)=O)NC(=O)[C@H](Cc2c[nH]c3ccccc23)N2C[C@H](CCCCNC(=N)N)NC(=O)[C@H](CSCC2=O)NC(=O)[C@@H](Cc2ccccc2)NC(=O)[C@H](Cc2c[nH]cn2)NC(=O)[C@@H](NC(=O)[C@@H](N)Cc2ccc(O)cc2)CSSC[C@@H](C(=O)N[C@@H](Cc2ccc(O)cc2)C(N)=O)NC(=O)[C@H](Cc2ccccc2)NC1=O | 350 | 965 | 15 | 
C[C@@H]1NC(=O)[C@H](CC(N)=O)NC(=O)[C@H](Cc2c[nH]c3ccccc23)N2C[C@H](C)NC(=O)[C@H](CSCC2=O)NC(=O)[C@@H](Cc2ccccc2)NC(=O)[C@H](Cc2c[nH]cn2)NC(=O)[C@@H](NC(=O)[C@@H](N)Cc2ccc(O)cc2)CSSC[C@@H](C(=O)N[C@@H](Cc2ccc(O)cc2)C(N)=O)NC(=O)[C@H](Cc2ccccc2)NC1=O | 850 | 1300 | 19 | 
C[C@@H]1NC(=O)[C@H](CC(N)=O)NC(=O)[C@H](Cc2c[nH]c3ccccc23)N2C[C@H](CCCNC(=N)N)NC(=O)[C@H](CSCC2=O)NC(=O)[C@@H](Cc2ccc3ccccc3c2)NC(=O)[C@H](Cc2c[nH]cn2)NC(=O)[C@@H](NC(=O)[C@@H](N)Cc2ccc(O)cc2)CSSC[C@@H](C(=O)N[C@@H](Cc2ccc(O)cc2)C(N)=O)NC(=O)[C@H](Cc2ccccc2)NC1=O | 46 | 190 | 8.7 | 

The remaining lines, values ahead:

EC50 (Melanocortin receptor 5) [nM] | EC50 (Melanocortin receptor 4) [nM] | EC50 [1] [nM] | EC50 (Melanocortin receptor 3) [nM] | SMILES
415 | 290 | 1.94 |  | C[C@@H]1NC(=O)[C@H](CC(N)=O)NC(=O)[C@H](Cc2c[nH]c3ccccc23)N2C[C@H](CCCNC(=N)N)NC(=O)[C@H](CSCC2=O)NC(=O)[C@@H](Cc2ccccc2)NC(=O)[C@H](Cc2ccccc2)NC(=O)[C@@H](NC(=O)[C@@H](N)Cc2ccc(O)cc2)CSSC[C@@H](C(=O)N[C@@H](Cc2ccc(O)cc2)C(N)=O)NC(=O)[C@H](Cc2ccccc2)NC1=O
 |  |  | 180 | C[C@@H]1NC(=O)[C@H](CC(N)=O)NC(=O)[C@@H](Cc2ccc3ccccc3c2)N2C[C@H](CCCNC(=N)N)NC(=O)[C@@H](CSCC2=O)NC(=O)[C@@H](Cc2ccccc2)NC(=O)[C@H](Cc2cnc[nH]2)NC(=O)[C@@H](NC(=O)[C@@H](N)Cc2ccc(O)cc2)CSSC[C@@H](C(=O)N[C@@H](Cc2ccc(O)cc2)C(N)=O)NC(=O)[C@H](Cc2ccccc2)NC1=O
 |  |  | 324 | C[C@@H]1NC(=O)[C@H](CC(N)=O)NC(=O)[C@H](Cc2c[nH]c3ccccc23)N2C[C@H](CCCN=C(N)N)NC(=O)[C@@H](CSCC2=O)NC(=O)[C@@H](Cc2ccccc2)NC(=O)[C@H](Cc2cnc[nH]2)NC(=O)[C@@H](NC(=O)[C@@H](N)Cc2ccc(O)cc2)CSSC[C@@H](C(=O)N[C@@H](Cc2ccc(O)cc2)C(N)=O)NC(=O)[C@H](Cc2ccccc2)NC1=O
87 | 760 | 1.1 |  | C[C@@H]1NC(=O)[C@H](CC(N)=O)NC(=O)[C@H](Cc2c[nH]c3ccccc23)N2C[C@H](CCCNC(=N)N)NC(=O)[C@H](CSCC2=O)NC(=O)[C@@H](Cc2ccc(-c3ccccc3)cc2)NC(=O)[C@H](Cc2c[nH]cn2)NC(=O)[C@@H](NC(=O)[C@@H](N)Cc2ccc(O)cc2)CSSC[C@@H](C(=O)N[C@@H](Cc2ccc(O)cc2)C(N)=O)NC(=O)[C@H](Cc2ccccc2)NC1=O
29 | 50 | 14 |  | C[C@@H]1NC(=O)[C@H](CC(N)=O)NC(=O)[C@@H](Cc2ccc3ccccc3c2)N2C[C@H](CCCNC(=N)N)NC(=O)[C@H](CSCC2=O)NC(=O)[C@@H](Cc2ccccc2)NC(=O)[C@H](Cc2c[nH]cn2)NC(=O)[C@@H](NC(=O)[C@@H](N)Cc2ccc(O)cc2)CSSC[C@@H](C(=O)N[C@@H](Cc2ccc(O)cc2)C(N)=O)NC(=O)[C@H](Cc2ccccc2)NC1=O
460 | 420 | 30 |  | C[C@@H]1NC(=O)[C@H](CC(N)=O)NC(=O)[C@H](Cc2c[nH]c3ccccc23)N2C[C@H](CCCCN)NC(=O)[C@H](CSCC2=O)NC(=O)[C@@H](Cc2ccccc2)NC(=O)[C@H](Cc2c[nH]cn2)NC(=O)[C@@H](NC(=O)[C@@H](N)Cc2ccc(O)cc2)CSSC[C@@H](C(=O)N[C@@H](Cc2ccc(O)cc2)C(N)=O)NC(=O)[C@H](Cc2ccccc2)NC1=O
46 | 190 | 2.4 |  | C[C@@H]1NC(=O)[C@H](CC(N)=O)NC(=O)[C@H](Cc2c[nH]c3ccccc23)N2C[C@H](CCCN=C(N)N)NC(=O)[C@H](CSCC2=O)NC(=O)[C@@H](Cc2ccccc2)NC(=O)[C@H](Cc2cnc[nH]2)NC(=O)[C@@H](NC(=O)[C@@H](N)Cc2ccc(O)cc2)CSSC[C@@H](C(=O)N[C@@H](Cc2ccc(O)cc2)C(N)=O)NC(=O)[C@H](Cc2ccccc2)NC1=O
1100 | 5400 | 5000 |  | C[C@@H]1NC(=O)[C@H](CC(N)=O)NC(=O)[C@H](Cc2c[nH]c3ccccc23)N2C[C@H](CCCNC(=N)N)NC(=O)[C@H](CSCC2=O)NC(=O)[C@@H]2CCCN2C(=O)[C@H](Cc2c[nH]cn2)NC(=O)[C@@H](NC(=O)[C@@H](N)Cc2ccc(O)cc2)CSSC[C@@H](C(=O)N[C@@H](Cc2ccc(O)cc2)C(N)=O)NC(=O)[C@H](Cc2ccccc2)NC1=O
